Target: T1, P2X purinoceptor 7 (Homo sapiens, UniProt Q99572)
T1 sequence (Q99572 whole entry): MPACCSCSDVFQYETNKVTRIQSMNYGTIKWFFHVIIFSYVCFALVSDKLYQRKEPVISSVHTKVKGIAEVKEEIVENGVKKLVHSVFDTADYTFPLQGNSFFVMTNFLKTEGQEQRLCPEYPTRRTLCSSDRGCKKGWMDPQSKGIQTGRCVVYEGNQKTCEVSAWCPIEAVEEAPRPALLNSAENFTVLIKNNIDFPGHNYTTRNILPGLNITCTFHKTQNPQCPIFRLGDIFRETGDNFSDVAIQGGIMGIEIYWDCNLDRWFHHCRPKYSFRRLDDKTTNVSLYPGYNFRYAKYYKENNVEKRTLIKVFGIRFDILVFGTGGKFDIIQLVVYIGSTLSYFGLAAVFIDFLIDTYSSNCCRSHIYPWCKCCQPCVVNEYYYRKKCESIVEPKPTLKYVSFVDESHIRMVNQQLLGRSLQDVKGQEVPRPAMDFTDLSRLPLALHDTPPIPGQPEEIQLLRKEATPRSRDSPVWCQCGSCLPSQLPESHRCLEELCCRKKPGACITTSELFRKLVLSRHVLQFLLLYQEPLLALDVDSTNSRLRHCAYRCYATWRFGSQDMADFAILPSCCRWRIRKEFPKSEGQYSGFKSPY
Test: Antagonist activity at human P2X7 receptor expressed in HEK293 cells assessed as inhibition of BzATP-induced ethidium bromide uptake after 2 hrs by fluorescence assay
Type: cell-based
Outline: (§1)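 HEK293 cells stably carrying hP2X7 (pcDNA3.1 plasmid, Lipofectamine transfection) grown in DMEM/10% FBS, 2 mM glutamine, antibiotics, 37 °C, 5% CO2. Cells at 2.5 x 10^6/mL in pH 7.4 HEPES buffer with sucrose or NaCl, given compound plus BzATP, 2 h at 37 °C. Ethidium read at ex 530/em 590 nm as % of BzATP-only uptake. IC50 by nonlinear regression, 3-6 experiments.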

Structure (SMILES)	IC50 [nM]
O=C(NNc1ccccc1C(F)(F)F)C12C3CCC4C3C3C(CCC31)C42	366
CN([C@@H](Cc1ccc(OS(=O)(=O)c2cccc3cnccc23)cc1)C(=O)N1CCN(c2ccccc2)CC1)S(=O)(=O)c1cccc2cnccc12	96
O=C(NNc1ccccc1Cl)C12C3C=CC4C3C3C(C=CC31)C42	96
O=C(NNc1ccccc1Cl)C12C3CCC4C3C3C(CCC31)C42	933

The remaining lines, values ahead:

IC50 [nM]	Structure (SMILES)
18	CC12CC3CC1(C)CC3(C(=O)NNc1ccccc1Cl)C2
132	O=C(NNc1ccccc1C(F)(F)F)C12C3C=CC4C3C3C(C=CC31)C42
1560	O=C(NNc1ccc(C(F)(F)F)cc1Cl)C12C3C=CC4C3C3C(C=CC31)C42

Target: T2, P2X purinoceptor 7 (Homo sapiens) (UniProt Q99572)
T2 sequence (whole entry): T1 sequence (Q99572 whole entry)
Test: Antagonist activity at human P2X7 receptor expressed in HEK293 cells assessed as inhibition of BzATP-induced ethidium bromide uptake at 10 uM after 2 hrs by fluorescence assay relative to control
Type: cell-based
Outline: as §1

inhibition [%]	Structure (SMILES)
< 20	O=C(NNc1ccc(C(F)(F)F)cc1)C12C3C=CC4C3C3C(C=CC31)C42
< 20	O=C(NNc1ccc(C(F)(F)F)cc1)C12C3CCC4C3C3C(CCC31)C42
< 20	O=C1C2C3C=CC(C4CC34)C2C(=O)N1Nc1ccccc1Cl (configuration not stated)
< 20	O=C1C2C3C=CC(C4CC34)C2C(=O)N1Nc1ccccc1F (configuration not stated)
< 20	O=C1C2C3C=CC(C4CC34)C2C(=O)N1Nc1ccccc1 (configuration not stated)

Reference: ChEMBL document CHEMBL4000240, “Escape from adamantane: Scaffold optimization of novel P2X7 antagonists featuring complex polycycles” (Bioorg Med Chem Lett, 2017)
